Source: ChEMBL document CHEMBL1127523, “Design and synthesis of side-chain conformationally restricted phenylalanines and their use for structure-activity studies on tachykinin NK-1 receptor” (J Med Chem, 1994)
Starred links: 1 amine or outer side, 2 acyl side, 3 side chain; linkers in the order of their positions; H or OH if unused. Non-standard residues stand in square brackets, D forms with d. Residues, ends and D or L forms follow the SMILES beside them. Gly(9-fluorenyl) = N[C@H](C(=O)O)C1c2ccccc2-c2ccccc21; X1 = O=C([C@@H](N[*:1])C1CCc2ccccc21)[*:2]; Dip = N[C@H](C(=O)O)C(c1ccccc1)c1ccccc1

Columns and labels:
[1] = species on record: Cavia porcellus; assay: (§1) pKB value of compound was determined in presence of antagonist RP-67580 at conc. of 10e-7 M; assay type: functional
[2] = species on record: Cavia porcellus; assay: Effective concentration required for its inhibition of nonspecific binding to guinea pig ileal membranes; assay type: functional
[3] = species on record: Cavia porcellus; assay: Concentration required to inhibit nonspecific binding of [125I]BH-SP to guinea pig ileal membranes; assay type: functional
[4] = molecular target: T1, Substance-K receptor (Rattus norvegicus, UniProt P16610); assay: Concentration required to inhibit the specific binding of [3H]NKA to Neurokinin-2 (NK-2) receptor in rat duodenum membranes
T1 sequence (P16610 whole entry): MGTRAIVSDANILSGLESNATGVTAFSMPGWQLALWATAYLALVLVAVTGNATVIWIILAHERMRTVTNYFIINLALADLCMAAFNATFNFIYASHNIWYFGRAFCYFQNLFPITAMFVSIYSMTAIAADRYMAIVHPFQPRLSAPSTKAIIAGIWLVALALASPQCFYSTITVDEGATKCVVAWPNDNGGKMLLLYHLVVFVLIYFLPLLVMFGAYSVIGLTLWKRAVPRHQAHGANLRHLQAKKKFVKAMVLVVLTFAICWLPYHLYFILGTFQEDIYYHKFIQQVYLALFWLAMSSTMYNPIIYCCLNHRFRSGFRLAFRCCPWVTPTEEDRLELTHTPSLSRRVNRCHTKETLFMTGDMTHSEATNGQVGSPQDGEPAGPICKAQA

[5] = molecular target: Substance-P receptor (Rattus norvegicus, UniProt P14600); assay: Concentration required to inhibit the specific binding of [125I]BH-SP to Neurokinin-1 (NK-1) receptor in rat brain synaptosomes; assay type: subcellular
Sequence of Substance-P receptor (P14600 whole entry): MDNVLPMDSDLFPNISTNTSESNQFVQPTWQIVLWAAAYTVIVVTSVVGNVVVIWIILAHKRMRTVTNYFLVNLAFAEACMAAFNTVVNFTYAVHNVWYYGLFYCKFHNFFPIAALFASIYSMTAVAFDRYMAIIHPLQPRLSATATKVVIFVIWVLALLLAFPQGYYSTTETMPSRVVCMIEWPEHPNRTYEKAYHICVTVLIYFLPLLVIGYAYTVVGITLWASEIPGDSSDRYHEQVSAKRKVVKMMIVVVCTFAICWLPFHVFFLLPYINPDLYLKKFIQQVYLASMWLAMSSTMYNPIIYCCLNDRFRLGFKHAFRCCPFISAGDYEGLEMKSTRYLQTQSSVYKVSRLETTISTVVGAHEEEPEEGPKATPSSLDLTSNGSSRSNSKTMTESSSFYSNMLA

[6] = molecular target: T2, Neuromedin-K receptor (Rattus norvegicus, UniProt P16177); assay: Concentration required to inhibit the specific binding of [125I]BH-ELE to Neurokinin-3 (NK-3) receptor in rat brain synaptosomes; assay type: subcellular
T2 sequence (P16177 whole entry): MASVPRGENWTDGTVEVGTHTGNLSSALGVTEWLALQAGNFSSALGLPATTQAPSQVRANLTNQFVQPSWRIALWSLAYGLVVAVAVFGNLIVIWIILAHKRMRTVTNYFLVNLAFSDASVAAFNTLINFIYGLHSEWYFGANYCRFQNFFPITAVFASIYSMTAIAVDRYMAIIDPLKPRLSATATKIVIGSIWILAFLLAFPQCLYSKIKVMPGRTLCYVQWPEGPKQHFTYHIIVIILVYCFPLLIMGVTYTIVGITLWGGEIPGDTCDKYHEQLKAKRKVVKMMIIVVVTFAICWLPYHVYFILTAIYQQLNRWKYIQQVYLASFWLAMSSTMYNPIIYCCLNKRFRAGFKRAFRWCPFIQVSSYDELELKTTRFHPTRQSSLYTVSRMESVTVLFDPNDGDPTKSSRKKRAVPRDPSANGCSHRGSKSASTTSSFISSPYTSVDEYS
Procedure, shortened: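 Rat brain synaptosomes in Krebs-Ringer phosphate buffer with BSA, bacitracin and glucose. Incubated 15 min at 20 °C with 40 pM [125I]BHELE and increasing peptide concentrations, gamma counted. Triplicates, two to eight independent experiments; nonspecific binding defined with eledoisin 10⁻⁶ M. IC50 estimated from Hill plots of titration curves.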

[7] = species on record: Cavia porcellus; assay: pKb value of compound was determined in presence of antagonist RP-67580 at conc. of 10e-7 M; assay type: functional
Procedure, shortened: (§2)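 Guinea pig ileum strips (1 cm, terminal portion, males 300–400 g) in oxygenated Tyrode at 37 °C, 1 g tension. Agonist added cumulatively, doubling bath concentration at each steady response. Antagonist RP-67,580, one concentration (10⁻⁷ M), preincubated 5 min before first agonist addition. pKB = log(dose ratio − 1) − log([antagonist]); three independent determinations.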

[8] = species on record: Cavia porcellus; assay: as §1; assay type: functional; procedure, shortened: as §2; remark: listed apart in the source

Structure (SMILES)	EC50 [2] [nM]	IC50 [3] [nM]	IC50 [4] [nM]	IC50 [5] [nM]	IC50 [6] [nM]	pKb [1]	further results
CSCC[C@H](NC(=O)[C@H](CC(C)C)NC(=O)[C@@H]1CCCN1C(=O)[C@H](Cc1ccccc1)NC(=O)[C@H](Cc1ccccc1)NC(=O)[C@H](CCC(N)=O)NC(=O)[C@H](CCC(N)=O)NC(=O)[C@@H]1CCCN1C(=O)[C@H](CCCCN)NC(=O)[C@@H]1CCCN1C(=O)[C@@H](N)CCCN=C(N)N)C(N)=O						6.97	
CSCC[C@H](NC(=O)[C@H](CC(C)C)NC(=O)CNC(=O)[C@H](Cc1ccccc1)NC(=O)[C@@H](NC(=O)[C@H](CCC(N)=O)NC(=O)[C@H](CCC(N)=O)NC(=O)[C@@H]1CCCN1C(=O)[C@H](CCCCN)NC(=O)[C@@H]1CCCN1C(=O)[C@@H](N)CCCN=C(N)N)[C@@H]1CCc2ccccc21)C(N)=O [listing 1 of 2 here]						7.06	
CSCC[C@H](NC(=O)[C@H](CC(C)C)NC(=O)CNC(=O)[C@@H](NC(=O)[C@@H](NC(=O)[C@H](CCC(N)=O)NC(=O)[C@H](CCC(N)=O)NC(=O)[C@@H]1CCCN1C(=O)[C@H](CCCCN)NC(=O)[C@@H]1CCCN1C(=O)[C@@H](N)CCCN=C(N)N)C1CCc2ccccc21)C1c2ccccc2-c2ccccc21)C(N)=O (some centres not stated) (H-RPKPQQ[X1][Gly(9-fluorenyl)]GLM-NH2) [listing 1 of 2 here]							pKb [7]: 7.1
CSCC[C@H](NC(=O)[C@H](CC(C)C)NC(=O)CNC(=O)[C@H](Cc1ccccc1)NC(=O)[C@@H](NC(=O)[C@H](CCC(N)=O)NC(=O)[C@H](CCC(N)=O)NC(=O)[C@@H]1CCCN1C(=O)[C@H](CCCCN)NC(=O)[C@@H]1CCCN1C(=O)[C@@H](N)CCCN=C(N)N)C1CCc2cc3ccccc3cc21)C(N)=O (some centres not stated) [listing 1 of 2 here]						7.3	
CSCC[C@H](NC(=O)[C@H](CC(C)C)NC(=O)[C@@H]1CCCN1C(=O)[C@@H](NC(=O)[C@H](Cc1ccccc1)NC(=O)[C@H](CCC(N)=O)NC(=O)[C@H](CCC(N)=O)NC(=O)[C@@H]1CCCN1C(=O)[C@H](CCCCN)NC(=O)[C@@H]1CCCN1C(=O)[C@@H](N)CCCN=C(N)N)C(c1ccccc1)c1ccccc1)C(N)=O (H-RPKPQQF[Dip]PLM-NH2) [listing 2 of 2 here]							pKB [8]: 7.25
CSCC[C@H](NC(=O)[C@H](CC(C)C)NC(=O)CNC(=O)[C@H](Cc1ccccc1)NC(=O)/C(=C\c1ccccc1)NC(=O)[C@H](CCC(N)=O)NC(=O)[C@H](CCC(N)=O)NC(=O)[C@@H]1CCCN1C(=O)[C@H](CCCCN)NC(=O)[C@@H]1CCCN1C(=O)[C@@H](N)CCCN=C(N)N)C(N)=O						7.15	
CSCC[C@H](NC(=O)[C@H](CC(C)C)NC(=O)CNC(=O)[C@@H](NC(=O)[C@H](Cc1ccccc1)NC(=O)[C@H](CCC(N)=O)NC(=O)[C@H](CCC(N)=O)NC(=O)[C@@H]1CCCN1C(=O)[C@H](CCCCN)NC(=O)[C@@H]1CCCN1C(=O)[C@@H](N)CCCN=C(N)N)C(c1ccccc1)c1ccccc1)C(N)=O [listing 2 of 2 here]						6.9	
CSCC[C@H](NC(=O)[C@H](CC(C)C)NC(=O)CNC(=O)[C@@H](NC(=O)[C@@H](NC(=O)[C@H](CCC(N)=O)NC(=O)[C@H](CCC(N)=O)NC(=O)[C@@H]1CCCN1C(=O)[C@H](CCCCN)NC(=O)[C@@H]1CCCN1C(=O)[C@@H](N)CCCN=C(N)N)C1CCc2ccccc21)C1c2ccccc2-c2ccccc21)C(N)=O (some centres not stated) (H-RPKPQQ[X1][Gly(9-fluorenyl)]GLM-NH2) [listing 2 of 2 here]	3.4	7.9	110	29	450		
CSCC[C@H](NC(=O)[C@H](CC(C)C)NC(=O)CNC(=O)[C@H](Cc1ccccc1)NC(=O)[C@H](CCc1ccccc1)NC(=O)[C@H](CCC(N)=O)NC(=O)[C@H](CCC(N)=O)NC(=O)[C@@H]1CCCN1C(=O)[C@H](CCCCN)NC(=O)[C@@H]1CCCN1C(=O)[C@@H](N)CCCN=C(N)N)C(N)=O [listing 1 of 2 here]						7.25	
CSCC[C@H](NC(=O)[C@H](CC(C)C)NC(=O)CNC(=O)[C@H](Cc1ccccc1)NC(=O)[C@@H](NC(=O)[C@H](CCC(N)=O)NC(=O)[C@H](CCC(N)=O)NC(=O)[C@@H]1CCCN1C(=O)[C@H](CCCCN)NC(=O)[C@@H]1CCCN1C(=O)[C@@H](N)CCCN=C(N)N)C1c2ccccc2-c2ccccc21)C(N)=O [listing 2 of 2 here]						7.1	

Now from value to compound, other results behind:

EC50 [2] [nM]	IC50 [3] [nM]	IC50 [4] [nM]	IC50 [5] [nM]	IC50 [6] [nM]	Structure (SMILES)	pKb [1]	further results
15	260				CSCC[C@H](NC(=O)[C@H](CC(C)C)NC(=O)CNC(=O)[C@@H](NC(=O)[C@H](Cc1ccccc1)NC(=O)[C@H](CCC(N)=O)NC(=O)[C@H](CCC(N)=O)NC(=O)[C@@H]1CCCN1C(=O)[C@H](CCCCN)NC(=O)[C@@H]1CCCN1C(=O)[C@@H](N)CCCN=C(N)N)C(c1ccccc1)c1ccccc1)C(N)=O [listing 1 of 2 here]		
20	260	6000	2500	> 10000	CSCC[C@H](NC(=O)[C@H](CC(C)C)NC(=O)[C@@H]1CCCN1C(=O)[C@@H](NC(=O)[C@H](Cc1ccccc1)NC(=O)[C@H](CCC(N)=O)NC(=O)[C@H](CCC(N)=O)NC(=O)[C@@H]1CCCN1C(=O)[C@H](CCCCN)NC(=O)[C@@H]1CCCN1C(=O)[C@@H](N)CCCN=C(N)N)C(c1ccccc1)c1ccccc1)C(N)=O (H-RPKPQQF[Dip]PLM-NH2) [listing 1 of 2 here]		
9.5	110	690	1400	3100	CSCC[C@H](NC(=O)[C@H](CC(C)C)NC(=O)CNC(=O)[C@H](Cc1ccccc1)NC(=O)[C@@H](NC(=O)[C@H](CCC(N)=O)NC(=O)[C@H](CCC(N)=O)NC(=O)[C@@H]1CCCN1C(=O)[C@H](CCCCN)NC(=O)[C@@H]1CCCN1C(=O)[C@@H](N)CCCN=C(N)N)C1c2ccccc2-c2ccccc21)C(N)=O [listing 1 of 2 here]		
6.9	49	120	48	1600	CSCC[C@H](NC(=O)[C@H](CC(C)C)NC(=O)CNC(=O)[C@H](Cc1ccccc1)NC(=O)[C@@H](NC(=O)[C@H](CCC(N)=O)NC(=O)[C@H](CCC(N)=O)NC(=O)[C@@H]1CCCN1C(=O)[C@H](CCCCN)NC(=O)[C@@H]1CCCN1C(=O)[C@@H](N)CCCN=C(N)N)C1CCc2cc3ccccc3cc21)C(N)=O (some centres not stated) [listing 2 of 2 here]		
1.7		1300	3.3	15000	CSCC[C@H](NC(=O)[C@H](CC(C)C)NC(=O)[C@@H]1CCCN1C(=O)[C@@H](NC(=O)[C@H](Cc1ccccc1)NC(=O)[C@H](CCC(N)=O)NC(=O)[C@H](CCC(N)=O)NC(=O)[C@@H]1CCCN1C(=O)[C@H](CCCCN)NC(=O)[C@@H]1CCCN1C(=O)[C@@H](N)CCCN=C(N)N)C1c2ccccc2-c2ccccc21)C(N)=O (H-RPKPQQF[Gly(9-fluorenyl)]PLM-NH2)		
5.8	19	1900		> 10000	CSCC[C@H](NC(=O)[C@H](CC(C)C)NC(=O)CNC(=O)[C@H](Cc1ccccc1)NC(=O)[C@H](CCc1ccccc1)NC(=O)[C@H](CCC(N)=O)NC(=O)[C@H](CCC(N)=O)NC(=O)[C@@H]1CCCN1C(=O)[C@H](CCCCN)NC(=O)[C@@H]1CCCN1C(=O)[C@@H](N)CCCN=C(N)N)C(N)=O [listing 2 of 2 here]		
2.8	74	450		1900	CSCC[C@H](NC(=O)[C@H](CC(C)C)NC(=O)CNC(=O)[C@H](CCc1ccccc1)NC(=O)[C@H](Cc1ccccc1)NC(=O)[C@H](CCC(N)=O)NC(=O)[C@H](CCC(N)=O)NC(=O)[C@@H]1CCCN1C(=O)[C@H](CCCCN)NC(=O)[C@@H]1CCCN1C(=O)[C@@H](N)CCCN=C(N)N)C(N)=O		
6.9	23	530	54	2100	CSCC[C@H](NC(=O)[C@H](CC(C)C)NC(=O)CNC(=O)[C@H](Cc1ccccc1)NC(=O)[C@@H](NC(=O)[C@H](CCC(N)=O)NC(=O)[C@H](CCC(N)=O)NC(=O)[C@@H]1CCCN1C(=O)[C@H](CCCCN)NC(=O)[C@@H]1CCCN1C(=O)[C@@H](N)CCCN=C(N)N)[C@@H]1CCc2ccccc21)C(N)=O [listing 2 of 2 here]		
2.8		57	28	180	CSCC[C@H](NC(=O)[C@H](CC(C)C)NC(=O)CNC(=O)[C@@H](NC(=O)[C@H](Cc1ccccc1)NC(=O)[C@H](CCC(N)=O)NC(=O)[C@H](CCC(N)=O)NC(=O)[C@@H]1CCCN1C(=O)[C@H](CCCCN)NC(=O)[C@@H]1CCCN1C(=O)[C@@H](N)CCCN=C(N)N)[C@@H]1CCc2cc3ccccc3cc21)C(N)=O		
